Columns and labels:
Coxsackievirus B4 [1] = assay: Antiviral activity against Coxsackie virus B4 infected in african green monkey Vero cells assessed as inhibition of virus-induced cytopathogenicity; assay type: functional, organism-based; settings: Enterovirus B
Outline: (§1)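 Confluent HEL, Vero or HeLa monolayers were infected with 100 CCID50 of virus while exposed to fivefold serial dilutions of compound. Virus-induced cytopathicity was scored when it reached completion in untreated infected controls. The EC50 is the concentration that inhibits cytopathicity by 50%.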

[2] = Cytotoxicity against HEL cells assessed as morphological changes by microscopic analysis; assay type: cell-based; settings: human
Outline: (§2)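 Confluent HEL, Vero or HeLa cultures, or near-confluent MDCK cultures, exposed to fivefold compound dilutions in parallel with the antiviral cytopathicity tests. MCC is the lowest concentration causing microscopically visible alteration of cell morphology.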

Human alphaherpesvirus 2 = assay: Antiviral activity against Herpes simplex virus 2 G infected in HEL cells assessed as inhibition of virus-induced cytopathogenicity; assay type: functional, organism-based; settings: Human alphaherpesvirus 2, strain G; outline: as §1
Human respirovirus 3 = assay: Antiviral activity against Parainfluenza-3 virus infected in african green monkey Vero cells assessed as inhibition of virus-induced cytopathogenicity; assay type: functional, organism-based; settings: Human respirovirus 3, Vero
Outline: (§3)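 Confluent cell monolayers (Vero for parainfluenza-3, HEL for HSV-1 TK−) inoculated with 100 CCID50 of virus alongside fivefold compound dilutions. Cytopathicity recorded once complete in untreated infected controls. EC50 is the concentration inhibiting virus-induced cytopathicity by 50%.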

Influenza A virus [3] = assay: Antiviral activity against Influenza A virus H3N2 infected in MDCK cells assessed as inhibition of virus-induced cytopathogenicity; assay type: functional, organism-based
Outline: (§4)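 Nearly confluent MDCK cultures were infected while exposed to fivefold serial dilutions of compound. Cytopathicity was scored when it reached completion in untreated infected controls. The EC50 is the concentration that inhibits virus-induced cytopathicity by 50%.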

[4] = tested on: Human immunodeficiency virus 1; assay: Antiviral activity against Human immunodeficiency virus 1 3B infected in human CEM cells assessed as inhibition of virus-induced giant cell formation after 4 days by microscopic analysis; assay type: functional, organism-based; settings: CCRF-CEM, 96 h
Outline: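 CEM cells at about 3 × 10^5 cells/cm3 were infected with 100 CCID50/ml of virus and seeded into wells containing compound dilutions. After 4 days at 37 °C, giant cell formation was assessed under the microscope.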

Influenza B virus = assay: Antiviral activity against influenza B virus infected in MDCK cells assessed as inhibition of virus-induced cytopathogenicity; assay type: functional, organism-based; outline: as §4
Human alphaherpesvirus 1 [5] = assay: Antiviral activity against Herpes simplex virus 1 KOS infected in HEL cells assessed as inhibition of virus-induced cytopathogenicity; assay type: functional, organism-based; settings: Human alphaherpesvirus 1, KOS; outline: as §1
[6] = Cytotoxicity against human HeLa cells assessed as morphological changes by microscopic analysis; assay type: cell-based; outline: as §2
[7] = tested on: Human immunodeficiency virus 2; assay: Antiviral activity against Human immunodeficiency virus 2 ROD infected in human CEM cells assessed as inhibition of virus-induced giant cell formation after 4 days by microscopic analysis; assay type: functional, organism-based; settings: Human immunodeficiency virus 2, ISOLATE ROD, CCRF-CEM, 96 h
Outline: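 CEM cells (~3 × 10^5 cells/cm3) infected with 100 CCID50 of HIV-2(ROD) per ml and seeded into microtiter wells holding compound dilutions. Incubated 4 days at 37 °C. Giant cell formation examined microscopically.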

[8] = tested on: Mammalian orthoreovirus 1; assay: Antiviral activity against Reovirus-1 infected in african green monkey Vero cells assessed as inhibition of virus-induced cytopathogenicity; assay type: functional, organism-based; settings: Mammalian orthoreovirus 1, Vero; outline: as §1
Sindbis virus = assay: Antiviral activity against Sindbis virus infected in african green monkey Vero cells assessed as inhibition of virus-induced cytopathogenicity; assay type: functional, organism-based; outline: as §1
[9] = Cytotoxicity against african green monkey Vero cells assessed as morphological changes by microscopic analysis; assay type: cell-based; settings: chlorocebus sabaeus; outline: as §2
Influenza A virus [10] = assay: Antiviral activity against influenza A virus H1N1 infected in MDCK cells assessed as inhibition of virus-induced cytopathogenicity; assay type: functional, organism-based; outline: as §4
[11] = tested on: Vesicular stomatitis virus; assay: Antiviral activity against Vesicular stomatitis virus infected in HeLa cells; assay type: functional, organism-based; outline: as §1
Human alphaherpesvirus 3 [12] = assay: Antiviral activity against Varicella zoster virus 07/1 infected in HEL cells assessed as reduction in viral plaque formation after 5 days relative to control; assay type: functional, organism-based; settings: Human alphaherpesvirus 3, 07/1, HEL, 120 h
Outline: (§5)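 Confluent HEL cells were inoculated with 20 PFU VZV per well (Oka wild type or thymidine kinase-deficient 07-1). Residual virus was removed after 2 h and compound dilutions were added in duplicate. The EC50 is the concentration that reduces plaque formation by 50% after 5 days relative to untreated controls.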

Human alphaherpesvirus 3 [13] = assay: Antiviral activity against Varicella zoster virus OKA infected in HEL cells assessed as reduction in viral plaque formation after 5 days relative to control; assay type: functional, cell-based; settings: Human alphaherpesvirus 3, strain Oka vaccine, 120 h; outline: as §5
[14] = tested on: Respiratory syncytial virus; assay: Antiviral activity against Respiratory syncytial virus infected in HeLa cells; assay type: functional, organism-based; settings: human respiratory syncytial virus; outline: as §1
Human betaherpesvirus 5 [15] = assay: Antiviral activity against Human cytomegalovirus AD169 infected in HEL cells assessed as inhibition of virus-induced cytopathogenicity after 7 days by Giemsa staining-based microscopic analysis; assay type: functional, organism-based; settings: Human betaherpesvirus 5, AD169, HEL, 168 h
Outline: (§6)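 Confluent HEL fibroblasts infected with strains AD-169 and Davis at 100 PFU per well. After 2 h adsorption, residual virus removed and medium with test compound added, in duplicate. Incubated 7 days at 37 °C. Cytopathogenicity scored microscopically after ethanol fixation and Giemsa staining. EC50 read from graphic plots of % cytopathogenicity versus concentration.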

[16] = tested on: Vesicular stomatitis virus; assay: Antiviral activity against Vesicular stomatitis virus infected in HEL cells assessed as inhibition of virus-induced cytopathogenicity; assay type: functional, organism-based
Outline: (§7)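 Confluent HEL, Vero or HeLa monolayers were infected with 100 CCID50 of virus while exposed to fivefold serial dilutions of compound. Virus-induced cytopathicity was scored when it reached completion in untreated infected controls.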

Punta Toro virus = assay: Antiviral activity against Punta Toro virus infected in african green monkey Vero cells assessed as inhibition of virus-induced cytopathogenicity; assay type: functional, organism-based; outline: as §7
Human betaherpesvirus 5 [17] = assay: Antiviral activity against Human cytomegalovirus Davis infected in HEL cells assessed as inhibition of virus-induced cytopathogenicity after 7 days by Giemsa staining-based microscopic analysis; assay type: functional, organism-based; settings: Human betaherpesvirus 5, Davis, 168 h; outline: as §6
Human alphaherpesvirus 1 [18] = assay: Antiviral activity against thymidine kinase-deficient Herpes simplex virus 1 infected in HEL cells assessed as inhibition of virus-induced cytopathogenicity; assay type: functional, organism-based; settings: Human alphaherpesvirus 1, HEL; outline: as §3
Coxsackievirus B4 [19] = assay: Antiviral activity against Coxsackie virus B4 infected in HeLa cells; assay type: functional, organism-based; settings: Enterovirus B; outline: as §7
L1210 = assay: Cytostatic activity against mouse L1210 cells after 2 days by coulter counter analysis; assay type: functional, cell-based; settings: L1210, 48 h
Outline: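 L1210 cells at 300,000–500,000 cells/mL were mixed 1:1 with compound dilutions and incubated for 2 days at 37 °C. Cells were counted with a Coulter counter. The IC50 is the concentration that inhibits proliferation by 50%.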

[20] = Cytotoxicity against MDCK cells assessed as morphological changes by microscopic analysis; assay type: cell-based, Canis lupus familiaris; settings: dog; outline: as §2

NC(=O)c1ncn([C@@H]2O[C@H](CO)[C@@H](O)[C@H]2O)n1 [RIBAVIRIN]
EC50 (Coxsackievirus B4 [1]): > 250 µM | MCC [2]: > 250 µM | EC50 (Human alphaherpesvirus 2): > 250 µM | EC50 (Human respirovirus 3): 85 µM | EC50 (Influenza A virus [3]): 5.1 µM | EC50 [4]: > 50 µM | EC50 (Influenza B virus): 4.5 µM | EC50 (Human alphaherpesvirus 1 [5]): > 250 µM | MCC [6]: > 250 µM | EC50 [7]: > 50 µM | EC50 [8]: > 250 µM | EC50 (Sindbis virus): > 250 µM | MCC [9]: > 250 µM | EC50 (Influenza A virus [10]): 2.3 µM | EC50 [11]: 29 µM

Nc1nc2c(sc3ncn([C@H]4C[C@H](O)[C@@H](CO)O4)c32)c(=O)[nH]1
EC50 (Human alphaherpesvirus 3 [12]): 71.3 µM | EC50 (Human alphaherpesvirus 3 [13]): 71.3 µM | EC50 (Coxsackievirus B4 [1]): > 100 µM | MCC [2]: > 100 µM | EC50 (Human alphaherpesvirus 2): > 100 µM | EC50 [14]: > 100 µM | EC50 (Human respirovirus 3): > 100 µM | EC50 (Influenza A virus [3]): > 0.16 µM | EC50 (Human betaherpesvirus 5 [15]): > 100 µM | EC50 [4]: ≥ 250 µM | EC50 (Influenza B virus): > 0.16 µM | EC50 [16]: > 100 µM | EC50 (Human alphaherpesvirus 1 [5]): > 100 µM | MCC [6]: 100 µM | EC50 (Punta Toro virus): > 100 µM | EC50 [7]: ≥ 250 µM | EC50 (Human betaherpesvirus 5 [17]): > 100 µM | EC50 (Human alphaherpesvirus 1 [18]): > 100 µM | EC50 (Coxsackievirus B4 [19]): > 100 µM | EC50 [8]: > 100 µM | EC50 (Sindbis virus): > 100 µM | IC50 (L1210): 144 µM | MCC [9]: 100 µM | MCC [20]: 0.8 µM | EC50 (Influenza A virus [10]): > 0.16 µM | EC50 [11]: 100 µM

Nc1ncnc2c1sc1ncn([C@H]3C[C@H](O)[C@@H](CO)O3)c12
EC50 (Human alphaherpesvirus 3 [12]): 8.9 µM | EC50 (Human alphaherpesvirus 3 [13]): 8.9 µM | EC50 (Coxsackievirus B4 [1]): > 100 µM | MCC [2]: ≥ 20 µM | EC50 (Human alphaherpesvirus 2): > 20 µM | EC50 [14]: > 100 µM | EC50 (Human respirovirus 3): > 100 µM | EC50 (Influenza A virus [3]): > 4 µM | EC50 (Human betaherpesvirus 5 [15]): > 4 µM | EC50 [4]: > 10 µM | EC50 (Influenza B virus): > 4 µM | EC50 [16]: > 20 µM | EC50 (Human alphaherpesvirus 1 [5]): > 20 µM | MCC [6]: > 100 µM | EC50 [7]: > 10 µM | EC50 (Human betaherpesvirus 5 [17]): > 4 µM | EC50 (Human alphaherpesvirus 1 [18]): > 20 µM | EC50 (Coxsackievirus B4 [19]): > 100 µM | EC50 [8]: 100 µM | IC50 (L1210): 53 µM | MCC [9]: > 100 µM | MCC [20]: 20 µM | EC50 (Influenza A virus [10]): > 4 µM | EC50 [11]: > 100 µM
